Article PMC8035306 (Journal of medicinal chemistry, 2021)

Key:
PRMT6 [1] = target: T1, PRMT6 (Homo sapiens, UniProt Q96LA8); assay: Methyltransferase selectivity panel: PRMT6; type: biochemical; conditions: at 1 and 10 μM
Outline: (§1)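 Panel of 33 methyltransferases (8 PRMTs, 21 PKMTs, 3 DNMTs, 1 RNA methyltransferase) run by an earlier published protocol. Test compound at 1 μM and 10 μM; n = 3.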

PRMT6 [2] = target: T1, PRMT6; assay: Mass spectrometry analysis for assessing covalent binding; conditions: PRMT6 incubated with compound for 2 h
Outline: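 Purified PRMT6 incubated with a 20-fold molar excess of test compound at room temperature, then acidified with 0.1% trifluoroacetic acid (aq.). Sample separated by HPLC on a 5–95% acetonitrile/water gradient and analysed by electrospray-ionisation time-of-flight mass spectrometry for mass shifts indicating covalent adducts.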

HEK293T cells = assay: Toxicity to HEK293T cells seen in the cellular PRMT6 assay; type: cell-based; conditions: 20 h
[3] = test system: other 32 methyltransferases (PRMTs, PKMTs, DNMTs, RNA methyltransferase); assay: Methyltransferase selectivity panel: other 32 methyltransferases; type: biochemical; conditions: at 1 and 10 μM
Outline: as §1

PRMT6 [4] = target: T1, PRMT6; assay: PRMT6 radiometric biochemical assay, 2 h preincubation
MCF-7 = assay: Cell viability assay; type: cell-based; conditions: MCF-7, up to 10 μM, 3 days treatment
Outline: (§2)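 Cells seeded at 1 × 10^4 per well and left 24 h, then exposed for 3 days to serially diluted test compound starting at 10 μM. CCK-8 (WST-8) reagent added, followed by 4 h at 37 °C; absorbance read at 450 nm. Results given as average ± SD of three replicate experiments.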

HEK293T = assay: Cell viability assay; type: cell-based; conditions: up to 10 μM, 3 days treatment
Outline: as §2

PNT2 = assay: Cell viability assay; type: cell-based; conditions: PNT2, up to 10 μM, 3 days treatment
Outline: as §2

[5] = target: Flag-tagged PRMT6 in HEK293T cells (Homo sapiens, UniProt Q96LA8); assay: Cellular PRMT6 assay; type: cell-based; conditions: 20 h, up to 10 μM
Flag-tagged PRMT6 in HEK293T cells, sequence (Q96LA8 whole entry): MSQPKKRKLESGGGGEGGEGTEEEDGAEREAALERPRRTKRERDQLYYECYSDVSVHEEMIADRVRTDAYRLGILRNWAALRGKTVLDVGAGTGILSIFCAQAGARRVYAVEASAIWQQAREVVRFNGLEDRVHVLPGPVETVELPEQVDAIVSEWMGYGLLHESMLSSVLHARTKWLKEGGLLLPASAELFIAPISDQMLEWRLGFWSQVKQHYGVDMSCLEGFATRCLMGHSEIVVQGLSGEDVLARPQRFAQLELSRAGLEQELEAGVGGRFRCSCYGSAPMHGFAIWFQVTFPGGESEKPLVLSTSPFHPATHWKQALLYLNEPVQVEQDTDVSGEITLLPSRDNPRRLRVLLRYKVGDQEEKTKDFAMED

T1 sequence (Q96LA8 whole entry): as above

Row | Compound | inhibition of PRMT6 in methyltransferase panel (PRMT6 [1]) | covalent modification of PRMT6 (PRMT6 [2]) | toxicity to HEK293T cells (HEK293T cells; up to 10 μM) | inhibition of other 32 methyltransferases [3] | decrease in the IC50 value after compound preincubation with PRMT6 (PRMT6 [4]; 2 h preincubation versus no incubation) | pattern of inhibition with respect to SAM cofactor and peptide substrate (PRMT6 [4]; 2 h preincubation, IC50 at various SAM or peptide concentrations) | toxicity (cell viability) (MCF-7) | toxicity (cell viability) (HEK293T) | toxicity (cell viability) (PNT2) | toxicity to HEK293T cells (HEK293T cells; at 30 μM) | activity against PRMT6 (in words) (PRMT6 [4]) | reduction of cellular levels of H3R2me2a [5] | reduction of cellular levels of H4R3me2a [5]
1 | Cc1cc(C)cc([C@@H]2c3cc(C)ccc3NC(=O)CN2C(=O)c2ccc(Br)s2)c1 [(R)-2, 4-(5-bromothiophene-2-carbonyl)-5-(3,5-dimethylphenyl)-7-methyl-1,3,4,5-tetrahydro-2H-benzo[e][1,4]diazepin-2-one] | potently inhibited | No covalent modification | did not show significant toxicity | did not significantly inhibit | more than 100 fold | noncompetitive | Neither (R)-2 nor (S)-2 showed any significant toxicity | Neither (R)-2 nor (S)-2 showed any significant toxicity | Neither (R)-2 nor (S)-2 showed any significant toxicity | – | – | – | –
2 | Cc1cc(C)cc([C@H]2c3cc(C)ccc3NC(=O)CN2C(=O)c2ccc(Br)s2)c1 [(S)-2, 4-(5-bromothiophene-2-carbonyl)-5-(3,5-dimethylphenyl)-7-methyl-1,3,4,5-tetrahydro-2H-benzo[e][1,4]diazepin-2-one] | did not significantly inhibit | – | – | did not significantly inhibit | – | – | Neither (R)-2 nor (S)-2 showed any significant toxicity | Neither (R)-2 nor (S)-2 showed any significant toxicity | Neither (R)-2 nor (S)-2 showed any significant toxicity | significant toxicity | inactive | did not significantly reduce | did not significantly reduce
